From ChEMBL document CHEMBL4715801, “Discovery of Mycobacterium tuberculosis InhA Inhibitors by Binding Sites Comparison and Ligands Prediction” (J Med Chem, 2016)

How the values were obtained:
[1] = Inhibition of Mycobacterium tuberculosis InhA assessed as effect on NADH oxidation incubated for 10 mins by spectrophotometry
[2] = Mixed type inhibition of Mycobacterium tuberculosis InhA assessed as effect on NADH oxidation incubated for 10 mins by spectrophotometry
Summary of the method: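 Inhibition type and Ki were taken from the continuous spectrophotometric InhA assay. DD-CoA was the substrate, and its Km was determined alongside.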

[3] = Inhibition of Mycobacterium tuberculosis InhA assessed as residual enzyme activity by measuring NADH oxidation at 100 uM incubated for 10 mins by spectrophotometry

Structure (SMILES)	IC50 [1] [µM]	Ki [2] [µM]	Activity [3] [%]
Cc1cc2ncn(Cc3ccc(Cl)c(Cl)c3)c2cc1C	10	4	> 50
Cc1c(CN(C)C(=O)/C=C/c2cnc3c(c2)CCC(=O)N3)c2ccccc2n1C			> 50
COc1ccc(-c2[nH]c3ccccc3c2CCC(=O)Nc2ncccc2C)cc1	14		> 50
Oc1cc(Cl)ccc1Oc1ccc(Cl)cc1Cl			> 50
